From ChEMBL document CHEMBL1141647, “Novel ofloxacin derivatives: synthesis, antimycobacterial and toxicological evaluation” (Bioorg Med Chem Lett, 2008)
Values after ≈ are worked out from the molar mass of the structure shown.

system: Mycobacterium tuberculosis; experiment: Antimycobacterial activity against multidrug resistant Mycobacterium tuberculosis by agar dilution method; format: functional
In short: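 MIC99 was taken as the lowest concentration giving complete inhibition of bacterial growth.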

SMILES | MIC99 [µM]
CC1COc2c(N3CCN(Cc4ccc5c(c4)OCO5)CC3)c(F)c([N+](=O)[O-])c3c(=O)c(C(=O)O)cn1c23 (stereo not given) | 5.95 (≈ 3.13 µg/mL)
CC1COc2c(N3CCSCC3)c(F)c([N+](=O)[O-])c3c(=O)c(C(=O)O)cn1c23 (stereo not given) | 1.91 (≈ 0.782 µg/mL)
CC1CN(c2c(F)c([N+](=O)[O-])c3c(=O)c(C(=O)O)cn4c3c2OCC4C)CC(C)O1 (stereo not given) | 3.7 (≈ 1.56 µg/mL)
CC1COc2c(N3CCc4ccccc4C3C(=O)NC(C)(C)C)c(F)cc3c(=O)c(C(=O)O)cn1c23 (stereo not given) | 3.16 (≈ 1.56 µg/mL)
COc1cc2c(cc1OC)CN(c1c(F)c([N+](=O)[O-])c3c(=O)c(C(=O)O)cn4c3c1OCC4C)CC2 (stereo not given) | 3.12 (≈ 1.56 µg/mL)
CC1COc2c(N3CCN(C)CC3)c(F)cc3c(=O)c(C(=O)O)cn1c23 (stereo not given) [OFLOXACIN] | 34.6 (≈ 12.5 µg/mL)
CC1COc2c(N3CCn4cc(C(=O)O)nc4C3)c(F)cc3c(=O)c(C(=O)O)cn1c23 (stereo not given) | 0.44 (≈ 0.188 µg/mL)
CC1COc2c(N3CCC(n4c(=O)[nH]c5cc(Cl)ccc54)CC3)c(F)c([N+](=O)[O-])c3c(=O)c(C(=O)O)cn1c23 (stereo not given) | 0.34 (≈ 0.19 µg/mL)
CC1COc2c(N3CCC4(CC3)OCCO4)c(F)c([N+](=O)[O-])c3c(=O)c(C(=O)O)cn1c23 (stereo not given) | 0.09 (≈ 0.0404 µg/mL)
COc1cc2c(cc1OC)CN(c1c(F)cc3c(=O)c(C(=O)O)cn4c3c1OCC4C)CC2 (stereo not given) | 3.43 (≈ 1.56 µg/mL)
CC1COc2c(N3CCc4ccccc4C3C(=O)NC(C)(C)C)c(F)c([N+](=O)[O-])c3c(=O)c(C(=O)O)cn1c23 (stereo not given) | 1.45 (≈ 0.781 µg/mL)
CC1COc2c(N3CCSCC3)c(F)cc3c(=O)c(C(=O)O)cn1c23 (stereo not given) | 8.59 (≈ 3.13 µg/mL)
CC1COc2c(N3CCC4(CC3)OCCO4)c(F)c(N)c3c(=O)c(C(=O)O)cn1c23 (stereo not given) | 3.72 (≈ 1.56 µg/mL)
CC1COc2c(N3CCC4(CC3)OCCO4)c(F)cc3c(=O)c(C(=O)O)cn1c23 (stereo not given) | 0.09 (≈ 0.0364 µg/mL)
CC1COc2c(N3CCC(n4c(=O)[nH]c5cc(Cl)ccc54)CC3)c(F)cc3c(=O)c(C(=O)O)cn1c23 (stereo not given) | 0.76 (≈ 0.39 µg/mL)
NNC(=O)c1ccncc1 [ISONIAZID] | 45.6 (≈ 6.25 µg/mL)
CC1COc2c(N3CCN(C(=O)C4COc5ccccc5O4)CC3)c(F)c([N+](=O)[O-])c3c(=O)c(C(=O)O)cn1c23 (stereo not given) | 1.41 (≈ 0.782 µg/mL)
CC1COc2c(N3CCn4cc(C(=O)O)nc4C3)c(F)c(N)c3c(=O)c(C(=O)O)cn1c23 (stereo not given) | 1.76 (≈ 0.78 µg/mL)
CC1COc2c(N3CCn4cc(C(=O)O)nc4C3)c(F)c([N+](=O)[O-])c3c(=O)c(C(=O)O)cn1c23 (stereo not given) | 0.09 (≈ 0.0426 µg/mL)
CC1CN(c2c(F)cc3c(=O)c(C(=O)O)cn4c3c2OCC4C)CC(C)O1 (stereo not given) | 8.3 (≈ 3.12 µg/mL)
CC1COc2c(N3CCN(C(c4ccccc4)c4ccc(Cl)cc4)CC3)c(F)c([N+](=O)[O-])c3c(=O)c(C(=O)O)cn1c23 (stereo not given) | 2.63 (≈ 1.56 µg/mL)
CC1COc2c(N3CCN(C)C(c4ccccc4)C3)c(F)c([N+](=O)[O-])c3c(=O)c(C(=O)O)cn1c23 (stereo not given) | 3.23 (≈ 1.56 µg/mL)
CC1COc2c(N3CCC(O)(c4ccc(Cl)cc4)CC3)c(F)c([N+](=O)[O-])c3c(=O)c(C(=O)O)cn1c23 (stereo not given) | 3.01 (≈ 1.56 µg/mL)
CC1COc2c(N3CCN(C(=O)c4ccco4)CC3)c(F)c([N+](=O)[O-])c3c(=O)c(C(=O)O)cn1c23 (stereo not given) | 1.6 (≈ 0.778 µg/mL)

system: not listed separately; experiment: Selectivity index, Ratio of IC50 for human Vero cells to MIC99 for multidrug resistant Mycobacterium tuberculosis; format: functional

SMILES | Selectivity index
CC1COc2c(N3CCn4cc(C(=O)O)nc4C3)c(F)c([N+](=O)[O-])c3c(=O)c(C(=O)O)cn1c23 (stereo not given) | >1467
